Here are results for 3 compounds from publication PMC11568512 (Chemical communications (Cambridge, England), 2024).

Data set [1] has as its system transferrin receptor 1 (TfR1). Briefly: Western blot of iron handlers. It is filed as cell-based. The settings on record: DFX 50 μM, QT and IQT 5 μM, FAC 50 μM. The procedure, abridged: (§1)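 A2780 cancer cells were exposed to test compounds (5 μM) or the reference iron chelator deferasirox (50 μM), with DMSO vehicle as control. Transferrin receptor 1 and ferritin heavy chain were probed by Western blot as markers of iron signalling. Statistics used t-tests versus DMSO vehicle.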

For data set [2], the system named is tested cancer cell lines (MDA-MB-231, A2780). Kind of data set: Antiproliferative activity, text summary over tested cancer cell lines. The data set is classed as cell-based. The settings on record: 72 h, read-out: IC50 range in the tested cancer cell lines.
Data set [3] deals with ferritin heavy chain (ferritin H). Briefly: Western blot of iron handlers. The data set is classed as cell-based. The settings on record: DFX 50 μM, QT and IQT 5 μM, FAC 50 μM. Put shortly:
as §1
For orientation: A western blot detects proteins with antibodies after separation by electrophoresis.

A further data set concerns A2780 cells. Kind of data set: Cell cycle analysis by flow cytometry. It is filed as cell-based. The settings on record: A2780, 24-hour incubation, DFX 50 μM, QT and IQT 5 μM. Background: A flow cytometer gives signals particle by particle.
For a further data set, the system named is MDA-MB-231. Briefly: Antiproliferative activity, resazurin assay. The data set is classed as cell-based. The settings on record: Homo sapiens, MDA-MB-231, 72 h, read-out: IC50 MDA-MB-231.
A further data set has as its system A2780. Briefly: Antiproliferative activity, resazurin assay. It is filed as cell-based. The settings on record: Homo sapiens, A2780, 72 h, read-out: IC50 A2780. On the technique in general: The colour change of resazurin is a common sign of viable cells or microbes.
For data set [4] the following is noted: cited from earlier work.

The term IC50 denotes the point on the concentration scale where inhibition reaches its midpoint. In the case of `O=C(O)c1ccc(-n2nc(-c3ccccc3O)nc2-c2ccccc2O)cc1` [DFX, deferasirox], the TfR1 expression level entry in data set [1] is reported as “upregulation of TfR1”. The IC50 in data set [2] was 10 to 20 µM; in the data set on MDA-MB-231, 15 ± 2 µM; in the data set on A2780 it was 12 ± 2 µM. Also, in data set [3], the “ferritin H expression level” value is “degradation of ferritin”. In the data set with A2780 cells, the cell cycle effect entry is on record as “cell accumulation in the S-phase”.

On to `Cc1nc(-[n+]2nc(-c3ccccc3)nn2-c2ccccc2)sc1C.[Br-]` [MTT, 3-(4,5-dimethyl-2-thiazolyl)-2,5-diphenyl-tetrazolium], for which the “reduction in FBS” value in data set [4] is given as “prone to reduction in FBS”.

Turning to ferric ammonium citrate [FAC], the TfR1 expression level result in data set [1] is reported as “decreased TfR1 expression”. Moreover, the “ferritin H expression level” value in data set [3] was “upregulation of ferritin”.
